Assay results taken from ChEMBL document CHEMBL3627671, “Novel derivatives of nitro-substituted salicylic acids: Synthesis, antimicrobial activity and cytotoxicity” (Bioorg Med Chem, 2015).
Values after ≈ are worked out from the molar mass of the structure shown.

Legend:
Type in all cases: functional
Mycobacterium kansasii [1] = test: Antimycobacterial activity against Mycobacterium kansasii 6509/96 after 21 days; details: 6509/96, 504 h
Procedure, shortened: (§1)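 Šula's semisynthetic medium micromethod at 37 °C, read after 7, 14 and 21 days. The 1.0 McFarland suspension was diluted 10^-4. MIC determined. 6509/96 is a clinical isolate.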

Mycobacterium avium [2] = test: Antimycobacterial activity against Mycobacterium avium 330/80 after 21 days; details: 330/80, 504 h
Mycobacterium kansasii [3] = test: Antimycobacterial activity against Mycobacterium kansasii 235/80 after 21 days; details: 235/80, 504 h; procedure, shortened: as §1
[4] = test system: Mycobacterium tuberculosis; test: Antimycobacterial activity against Mycobacterium tuberculosis H37Rv 331/88 after 14 days; details: H37Rv 331/88, 336 h
Mycobacterium kansasii [5] = test: Antimycobacterial activity against Mycobacterium kansasii 6509/96 after 14 days; details: 6509/96, 336 h; procedure, shortened: as §1
Mycobacterium kansasii [6] = test: Antimycobacterial activity against Mycobacterium kansasii 235/80 after 7 days; details: 235/80, 168 h; procedure, shortened: as §1
Mycobacterium kansasii [7] = test: Antimycobacterial activity against Mycobacterium kansasii 235/80 after 14 days; details: 235/80, 336 h; procedure, shortened: as §1
[8] = test system: Mycobacterium tuberculosis; test: Antimycobacterial activity against Mycobacterium tuberculosis H37Rv 331/88 after 21 days; details: H37Rv 331/88, 504 h
Mycobacterium avium [9] = test: Antimycobacterial activity against Mycobacterium avium 330/80 after 14 days; details: 330/80, 336 h
Mycobacterium kansasii [10] = test: Antimycobacterial activity against Mycobacterium kansasii 6509/96 after 7 days; details: 6509/96, 168 h; procedure, shortened: as §1
Pichia kudriavzevii [11] = test: Antifungal activity against Candida krusei E28 after 24 hrs by microdilution broth method; details: E28, 24 h
Procedure, shortened: (§2)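 CLSI M27-A3 broth microdilution in RPMI 1640 with glutamine, buffered to pH 7.0 with MOPS; DMSO diluent. Yeast inoculum 5 × 10^3 ± 0.2 CFU/mL. Moulds grown on Sabouraud agar 3–10 days before spore harvest, final inoculum 0.5-5 × 10^4 CFU/mL, checked in a Bürker chamber. Incubated dark, humid, 35 °C, read at 24 and 48 h visually and at 540 nm. MIC taken as ≥80% (yeasts) or ≥50% (filamentous) growth reduction versus control.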

Lichtheimia corymbifera [12] = test: Antifungal activity against Absidia corymbifera 272 after 48 hrs by microdilution broth method; details: Lichtheimia corymbifera, 272, 48 h; procedure, shortened: as §2
Candida tropicalis [13] = test: Antifungal activity against Candida tropicalis 156 after 24 hrs by microdilution broth method; details: Candida tropicalis, 156, 24 h; procedure, shortened: as §2
Nakaseomyces glabratus [14] = test: Antifungal activity against Candida glabrata 20/I after 24 hrs by microdilution broth method; procedure, shortened: as §2
[15] = test system: Trichophyton mentagrophytes; test: Antifungal activity against Trichophyton mentagrophytes 445 after 24 hrs by microdilution broth method; details: Trichophyton mentagrophytes, 445, 24 h
Pichia kudriavzevii [16] = test: Antifungal activity against Candida krusei E28 after 48 hrs by microdilution broth method; details: E28, 48 h; procedure, shortened: as §2
Candida albicans [17] = test: Antifungal activity against Candida albicans ATCC 44859 after 48 hrs by microdilution broth method; details: ATCC 44859, 48 h; procedure, shortened: as §2
Nakaseomyces glabratus [18] = test: Antifungal activity against Candida glabrata 20/I after 48 hrs by microdilution broth method; procedure, shortened: as §2
Trichosporon asahii [19] = test: Antifungal activity against Trichosporon asahii 1188 after 48 hrs by microdilution broth method; details: Trichosporon asahii, 1188, 48 h; procedure, shortened: as §2
Candida tropicalis [20] = test: Antifungal activity against Candida tropicalis 156 after 48 hrs by microdilution broth method; details: Candida tropicalis, 156, 48 h; procedure, shortened: as §2
Candida albicans [21] = test: Antifungal activity against Candida albicans ATCC 44859 after 24 hrs by microdilution broth method; details: ATCC 44859, 24 h; procedure, shortened: as §2
Aspergillus fumigatus [22] = test: Antifungal activity against Aspergillus fumigatus 231 after 24 hrs by microdilution broth method; details: Aspergillus fumigatus, 231, 24 h; procedure, shortened: as §2
Lichtheimia corymbifera [23] = test: Antifungal activity against Absidia corymbifera 272 after 24 hrs by microdilution broth method; details: Lichtheimia corymbifera, 272, 24 h; procedure, shortened: as §2
[24] = test system: Trichophyton mentagrophytes; test: Antifungal activity against Trichophyton mentagrophytes 445 after 48 hrs by microdilution broth method; details: Trichophyton mentagrophytes, 445, 48 h
Trichosporon asahii [25] = test: Antifungal activity against Trichosporon asahii 1188 after 24 hrs by microdilution broth method; details: Trichosporon asahii, 1188, 24 h; procedure, shortened: as §2
Aspergillus fumigatus [26] = test: Antifungal activity against Aspergillus fumigatus 231 after 48 hrs by microdilution broth method; details: Aspergillus fumigatus, 231, 48 h; procedure, shortened: as §2
Pseudomonas aeruginosa [27] = test: Antibacterial activity against Pseudomonas aeruginosa CCM 1961 after 48 hrs by microdilution broth method; details: CCM 1961, 48 h
Procedure, shortened: (§3)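 Mueller-Hinton broth microdilution (modified M07-A07), pH 7.4 (±0.2). Compounds dissolved in DMSO, tested at final 500 to 0.49 µmol/L. Inoculum in sterile water matched to 0.5 McFarland. Incubated in the dark, humid atmosphere, 35 °C, read at 24 and 48 h visually and at 540 nm. MIC taken as ≥95% growth reduction (IC95) versus control.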

Enterococcus sp. [28] = test: Antibacterial activity against Enterococcus sp. J 14365/08 after 48 hrs by microdilution broth method; details: J 14365/08, 48 h; procedure, shortened: as §3
Staphylococcus aureus [29] = test: Antibacterial activity against Staphylococcus aureus CCM 4516/08 after 24 hrs by microdilution broth method; details: CCM 4516/08, 24 h
[30] = test system: Staphylococcus epidermidis; test: Antibacterial activity against Staphylococcus epidermidis H 6966/08 after 24 hrs by microdilution broth method; details: H 6966/08, 24 h; procedure, shortened: as §3
Enterococcus sp. [31] = test: Antibacterial activity against Enterococcus sp. J 14365/08 after 24 hrs by microdilution broth method; details: J 14365/08, 24 h; procedure, shortened: as §3
Klebsiella pneumoniae [32] = test: Antibacterial activity against ESBL-positive Klebsiella pneumoniae J 14368/08 after 48 hrs by microdilution broth method; details: J 14368/08, 48 h; procedure, shortened: as §3
Escherichia coli [33] = test: Antibacterial activity against Escherichia coli CCM4517 after 24 hrs by microdilution broth method; details: CCM4517, 24 h; procedure, shortened: as §3
Staphylococcus aureus [34] = test: Antibacterial activity against Staphylococcus aureus CCM 4516/08 after 48 hrs by microdilution broth method; details: CCM 4516/08, 48 h
Staphylococcus aureus [35] = test: Antibacterial activity against methicillin-resistant Staphylococcus aureus H 5996/08 after 24 hrs by microdilution broth method; details: H 5996/08, 24 h
Klebsiella pneumoniae [36] = test: Antibacterial activity against ESBL-positive Klebsiella pneumoniae J 14368/08 after 24 hrs by microdilution broth method; details: J 14368/08, 24 h; procedure, shortened: as §3
Klebsiella pneumoniae [37] = test: Antibacterial activity against Klebsiella pneumoniae D 11750/08 after 24 hrs by microdilution broth method; details: D 11750/08, 24 h; procedure, shortened: as §3
[38] = test system: Staphylococcus epidermidis; test: Antibacterial activity against Staphylococcus epidermidis H 6966/08 after 48 hrs by microdilution broth method; details: H 6966/08, 48 h; procedure, shortened: as §3
Pseudomonas aeruginosa [39] = test: Antibacterial activity against Pseudomonas aeruginosa CCM 1961 after 24 hrs by microdilution broth method; details: CCM 1961, 24 h; procedure, shortened: as §3
Escherichia coli [40] = test: Antibacterial activity against Escherichia coli CCM4517 after 48 hrs by microdilution broth method; details: CCM4517, 48 h; procedure, shortened: as §3
Staphylococcus aureus [41] = test: Antibacterial activity against methicillin-resistant Staphylococcus aureus H 5996/08 after 48 hrs by microdilution broth method; details: H 5996/08, 48 h
Klebsiella pneumoniae [42] = test: Antibacterial activity against Klebsiella pneumoniae D 11750/08 after 48 hrs by microdilution broth method; details: D 11750/08, 48 h; procedure, shortened: as §3

O=C(Nc1cccc([N+](=O)[O-])c1)c1cccc([N+](=O)[O-])c1O
MIC (Mycobacterium kansasii [1]): 250 µM (≈ 75.8 µg/mL)
MIC (Mycobacterium avium [2]): > 500 µM
MIC (Mycobacterium kansasii [3]): 250 µM (≈ 75.8 µg/mL)
MIC [4]: 62.5 µM (≈ 19 µg/mL)
MIC (Mycobacterium kansasii [5]): 250 µM (≈ 75.8 µg/mL)
MIC (Mycobacterium kansasii [6]): 62.5 µM (≈ 19 µg/mL)
MIC (Mycobacterium kansasii [7]): 250 µM (≈ 75.8 µg/mL)
MIC [8]: 62.5 µM (≈ 19 µg/mL)
MIC (Mycobacterium avium [9]): > 500 µM
MIC (Mycobacterium kansasii [10]): 62.5 µM (≈ 19 µg/mL)

O=C(Nc1ccc([N+](=O)[O-])cc1)c1cccc([N+](=O)[O-])c1O
MIC (Mycobacterium kansasii [1]): 125 µM (≈ 37.9 µg/mL)
MIC (Mycobacterium avium [2]): 125 µM (≈ 37.9 µg/mL)
MIC (Mycobacterium kansasii [3]): 125 µM (≈ 37.9 µg/mL)
MIC [4]: 32 µM (≈ 9.7 µg/mL)
MIC (Mycobacterium kansasii [5]): 125 µM (≈ 37.9 µg/mL)
MIC (Mycobacterium kansasii [6]): 32 µM (≈ 9.7 µg/mL)
MIC (Mycobacterium kansasii [7]): 62.5 µM (≈ 19 µg/mL)
MIC [8]: 32 µM (≈ 9.7 µg/mL)
MIC (Mycobacterium avium [9]): 125 µM (≈ 37.9 µg/mL)
MIC (Mycobacterium kansasii [10]): 62.5 µM (≈ 19 µg/mL)

OC(Cn1cncn1)(Cn1cncn1)c1ccc(F)cc1F [FLUCONAZOLE]
MIC (Pichia kudriavzevii [11]): 125 µM (≈ 38.3 µg/mL)
MIC (Lichtheimia corymbifera [12]): > 500 µM
MIC (Candida tropicalis [13]): > 500 µM
MIC (Nakaseomyces glabratus [14]): 31.2 µM (≈ 9.57 µg/mL)
MIC [15]: 7.81 µM (≈ 2.39 µg/mL)
MIC (Pichia kudriavzevii [16]): 250 µM (≈ 76.6 µg/mL)
MIC (Candida albicans [17]): 0.24 µM (≈ 0.0735 µg/mL)
MIC (Nakaseomyces glabratus [18]): 500 µM (≈ 153 µg/mL)
MIC (Trichosporon asahii [19]): 500 µM (≈ 153 µg/mL)
MIC (Candida tropicalis [20]): > 500 µM
MIC (Candida albicans [21]): 0.24 µM (≈ 0.0735 µg/mL)
MIC (Aspergillus fumigatus [22]): > 500 µM
MIC (Lichtheimia corymbifera [23]): > 500 µM
MIC [24]: 125 µM (≈ 38.3 µg/mL)
MIC (Trichosporon asahii [25]): 250 µM (≈ 76.6 µg/mL)
MIC (Aspergillus fumigatus [26]): > 500 µM

NNC(=O)c1ccncc1 [ISONIAZID]
MIC (Mycobacterium kansasii [1]): 8 µM (≈ 1.1 µg/mL)
MIC (Mycobacterium avium [2]): > 250 µM
MIC (Mycobacterium kansasii [3]): > 250 µM
MIC [4]: 0.5 µM (≈ 0.0686 µg/mL)
MIC (Mycobacterium kansasii [5]): 8 µM (≈ 1.1 µg/mL)
MIC (Mycobacterium kansasii [6]): > 250 µM
MIC (Mycobacterium kansasii [7]): > 250 µM
MIC [8]: 1 µM (≈ 0.137 µg/mL)
MIC (Mycobacterium avium [9]): > 250 µM
MIC (Mycobacterium kansasii [10]): 4 µM (≈ 0.549 µg/mL)

CC1(C)S[C@@H]2[C@H](NC(=O)Cc3ccccc3)C(=O)N2[C@H]1C(=O)O [PENICILLIN G]
MIC (Pseudomonas aeruginosa [27]): > 500 µM
MIC (Enterococcus sp. [28]): 15.6 µM (≈ 5.22 µg/mL)
MIC (Staphylococcus aureus [29]): 0.98 µM (≈ 0.328 µg/mL)
MIC [30]: 250 µM (≈ 83.6 µg/mL)
MIC (Enterococcus sp. [31]): 7.81 µM (≈ 2.61 µg/mL)
MIC (Klebsiella pneumoniae [32]): > 500 µM
MIC (Escherichia coli [33]): 125 µM (≈ 41.8 µg/mL)
MIC (Staphylococcus aureus [34]): 0.98 µM (≈ 0.328 µg/mL)
MIC (Staphylococcus aureus [35]): 62.5 µM (≈ 20.9 µg/mL)
MIC (Klebsiella pneumoniae [36]): > 500 µM
MIC (Klebsiella pneumoniae [37]): 500 µM (≈ 167 µg/mL)
MIC [38]: 250 µM (≈ 83.6 µg/mL)
MIC (Pseudomonas aeruginosa [39]): > 500 µM
MIC (Escherichia coli [40]): 125 µM (≈ 41.8 µg/mL)
MIC (Staphylococcus aureus [41]): 125 µM (≈ 41.8 µg/mL)
MIC (Klebsiella pneumoniae [42]): 500 µM (≈ 167 µg/mL)
